Results of several laboratories.
Each line is one published result; the experiments were not run side by side.
Cell line: OVCAR-5
Effect on: cell growth or viability

SMILES	method	time	measurement	result
CC[C@@H]1C=CC(=O)O[C@@H]1C[C@@H](O)[C@H](C)[C@H](O)[C@@H](C)Cc1ccc(F)cc1	MTT	48 h	GI50	0.0165 µM
COc1cc(-c2ccc(-c3ccc(C(=N)N)nc3)s2)cc(OC)c1OC	SRB		GI50	2.1 µM
CCN1CCN(Cc2ccc(Nc3ncc(F)c(-c4cc(F)c5nc(C)n(C(C)C)c5c4)n3)nc2)CC1	CCK-8		IC50	2.5 µM
Cc1cc(C)n(C(=S)[S][Au][PH](CCCCCC[PH]([Au][S]C(=S)n2nc(C)cc2C)(c2ccccc2)c2ccccc2)(c2ccccc2)c2ccccc2)n1			GI50	1.21 µM
COc1cccc(Oc2ccccc2NC(=O)CNC(=O)c2cccc3ccccc23)c1	SRB	48 h	GI50	1.12 µM
C/C=C/C[C@H](C)[C@@H](OC)[C@@H](C)[C@H](O)C[C@H]1OC(=O)C=C[C@H]1CC	MTT	48 h	GI50	0.0219 µM
COc1ccc(C(=O)/C=C/c2cccc(Cl)c2)cc1S(N)(=O)=O	SRB	48 h	GI50	1.9 µM
S=C([S][Au-][P+](CCCCCC[P+]([Au-][S]C(=S)n1cccn1)(c1ccccc1)c1ccccc1)(c1ccccc1)c1ccccc1)n1cccn1			GI50	3.63 µM
CC[C@@H]1C=CC(=O)O[C@@H]1C[C@@H](O)[C@H](C)[C@H](OC)[C@@H](C)Cc1ccc(F)cc1	MTT	48 h	GI50	0.0753 µM
COc1ccccc1/C=C/C(=O)c1ccc(OC)c(S(N)(=O)=O)c1	SRB	48 h	GI50	2.2 µM
COc1ccc(-c2ccc(-c3ccc(C(=N)N)nc3)s2)cc1	SRB		GI50	1.67 µM
